System: Fibroblast
Experiment: Multiplex assay against human fibroblast
Type: toxicity, cell-based
Procedure, shortened: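 Values for tubulin, mitochondrial-mass and membrane-permeability phenotypes are per cents of cells with healthy nuclei. These cells were identified by CellPathfinder machine-learning gating of live cells that had been stained at seeding with Hoechst33342, BioTracker Green Microtubule Cytoskeleton Dye, MitoTracker Red and Annexin V Alexa Fluor 680 and imaged on a CQ1 microscope at 37°C and 5% CO2 after compound addition. The gating first set Hoechst high-intensity objects apart from normal cells, then split normal cells into healthy, pyknosed or fragmented nuclei, and pyknosed cells into mitotic or apoptotic.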

[1] = 12 h, 1 µM, compound concentration 1 uM, replicate 1
[2] = 12 h, 1 µM, compound concentration 1 uM, replicate 2
[3] = 12 h, 10 µM, compound concentration 10 uM, replicate 1
[4] = 12 h, 10 µM, compound concentration 10 uM, replicate 2
[5] = 24 h, 1 µM, compound concentration 1 uM, replicate 1
[6] = 24 h, 1 µM, compound concentration 1 uM, replicate 2
[7] = 24 h, 10 µM, compound concentration 10 uM, replicate 1
[8] = 24 h, 10 µM, compound concentration 10 uM, replicate 2

With CN(C)CCOc1ccc(-c2nc(-c3ccncc3)c(-c3ccc4c(c3)CC/C4=N\O)[nH]2)cc1 [SB590885] the “Population Apoptotic (%)” value [1] was 86%, the “Population Fragmented Nuclei (%)” value [1] was 40% and the “Population Healthy Nuclei (%)” value [1] was 29%. The “Population Hoechst High Intensity Objects (%)” value [1] was 31%, the “Population Membrane Permeable-Phenotype (%)” value [1] was 4% and the “Population Mitochondria Different-Phenotype (%)” value [1] was 1%. The “Population Mitotic Cells (%)” value [1] was 13%, the “Population Normal (%)” value [1] was 68% and the “Population Pyknosed Nuclei (%)” value [1] was 30%. For the same compound, the “Population Tubulin-Different-Phenotype (%)” value [1] was 12%, the “Total Cell Count” value [1] was 562 and the “Population Apoptotic (%)” value [2] was 87%. For the same compound, the “Population Fragmented Nuclei (%)” value [2] was 44%, the “Population Healthy Nuclei (%)” value [2] was 3% and the “Population Hoechst High Intensity Objects (%)” value [2] was 32%. The “Population Membrane Permeable-Phenotype (%)” value [2] was 10%, the “Population Mitochondria Different-Phenotype (%)” value [2] was 5% and the “Population Mitotic Cells (%)” value [2] was 12%. For the same compound, the “Population Normal (%)” value [2] was 67%, the “Population Pyknosed Nuclei (%)” value [2] was 52% and the “Population Tubulin-Different-Phenotype (%)” value [2] was 42%. The “Total Cell Count” value [2] was 833, the “Population Apoptotic (%)” value [3] was 84% and the “Population Fragmented Nuclei (%)” value [3] was 38%. The “Population Healthy Nuclei (%)” value [3] was 48%, the “Population Hoechst High Intensity Objects (%)” value [3] was 14% and the “Population Membrane Permeable-Phenotype (%)” value [3] was 4%. For the same compound, the “Population Mitochondria Different-Phenotype (%)” value [3] was 5%, the “Population Mitotic Cells (%)” value [3] was 15% and the “Population Normal (%)” value [3] was 85%. The “Population Pyknosed Nuclei (%)” value [3] was 12%, the “Population Tubulin-Different-Phenotype (%)” value [3] was 13% and the “Total Cell Count” value [3] was 245. The “Population Apoptotic (%)” value [4] was 100%, the “Population Fragmented Nuclei (%)” value [4] was 69% and the “Population Healthy Nuclei (%)” value [4] was 28%. For the same compound, the “Population Hoechst High Intensity Objects (%)” value [4] was 50%, the “Population Membrane Permeable-Phenotype (%)” value [4] was 11% and the “Population Mitochondria Different-Phenotype (%)” value [4] was 16%. For the same compound, the “Population Mitotic Cells (%)” value [4] was 0%, the “Population Normal (%)” value [4] was 49% and the “Population Pyknosed Nuclei (%)” value [4] was 1%. For the same compound, the “Population Tubulin-Different-Phenotype (%)” value [4] was 22%, the “Total Cell Count” value [4] was 128 and the “Population Apoptotic (%)” value [5] was 88%. For the same compound, the “Population Fragmented Nuclei (%)” value [5] was 50%, the “Population Healthy Nuclei (%)” value [5] was 40% and the “Population Hoechst High Intensity Objects (%)” value [5] was 43%. The “Population Membrane Permeable-Phenotype (%)” value [5] was 1%, the “Population Mitochondria Different-Phenotype (%)” value [5] was 0% and the “Population Mitotic Cells (%)” value [5] was 11%. The “Population Normal (%)” value [5] was 56%, the “Population Pyknosed Nuclei (%)” value [5] was 8% and the “Population Tubulin-Different-Phenotype (%)” value [5] was 5%. The “Total Cell Count” value [5] was 552, the “Population Apoptotic (%)” value [6] was 90% and the “Population Fragmented Nuclei (%)” value [6] was 36%. For the same compound, the “Population Healthy Nuclei (%)” value [6] was 3%, the “Population Hoechst High Intensity Objects (%)” value [6] was 35% and the “Population Membrane Permeable-Phenotype (%)” value [6] was 20%. For the same compound, the “Population Mitochondria Different-Phenotype (%)” value [6] was 5%, the “Population Mitotic Cells (%)” value [6] was 9% and the “Population Normal (%)” value [6] was 64%. The “Population Pyknosed Nuclei (%)” value [6] was 59%, the “Population Tubulin-Different-Phenotype (%)” value [6] was 25% and the “Total Cell Count” value [6] was 821. The “Population Apoptotic (%)” value [7] was 67%, the “Population Fragmented Nuclei (%)” value [7] was 35% and the “Population Healthy Nuclei (%)” value [7] was 51%. For the same compound, the “Population Hoechst High Intensity Objects (%)” value [7] was 14%, the “Population Membrane Permeable-Phenotype (%)” value [7] was 6% and the “Population Mitochondria Different-Phenotype (%)” value [7] was 3%. For the same compound, the “Population Mitotic Cells (%)” value [7] was 32%, the “Population Normal (%)” value [7] was 85% and the “Population Pyknosed Nuclei (%)” value [7] was 13%. For the same compound, the “Population Tubulin-Different-Phenotype (%)” value [7] was 9%, the “Total Cell Count” value [7] was 299 and the “Population Apoptotic (%)” value [8] was 100%. For the same compound, the “Population Fragmented Nuclei (%)” value [8] was 70%, the “Population Healthy Nuclei (%)” value [8] was 28% and the “Population Hoechst High Intensity Objects (%)” value [8] was 53%. The “Population Membrane Permeable-Phenotype (%)” value [8] was 31%, the “Population Mitochondria Different-Phenotype (%)” value [8] was 18% and the “Population Mitotic Cells (%)” value [8] was 0%. For the same compound, the “Population Normal (%)” value [8] was 46%, the “Population Pyknosed Nuclei (%)” value [8] was 1% and the “Population Tubulin-Different-Phenotype (%)” value [8] was 37%. The “Total Cell Count” value [8] was 122.

With N#Cc1cnc(Nc2cc(NC[C@H]3CNCCO3)c(C(F)(F)F)cn2)cn1 [SRA-737] the “Population Apoptotic (%)” value [1] was 65%, the “Population Fragmented Nuclei (%)” value [1] was 23% and the “Population Healthy Nuclei (%)” value [1] was 59%. For the same compound, the “Population Hoechst High Intensity Objects (%)” value [1] was 13%, the “Population Membrane Permeable-Phenotype (%)” value [1] was 9% and the “Population Mitochondria Different-Phenotype (%)” value [1] was 1%. The “Population Mitotic Cells (%)” value [1] was 34%, the “Population Normal (%)” value [1] was 86% and the “Population Tubulin-Different-Phenotype (%)” value [1] was 4%. For the same compound, the “Total Cell Count” value [1] was 196, the “Population Apoptotic (%)” value [2] was 37% and the “Population Fragmented Nuclei (%)” value [2] was 60%. The “Population Healthy Nuclei (%)” value [2] was 21%, the “Population Hoechst High Intensity Objects (%)” value [2] was 35% and the “Population Membrane Permeable-Phenotype (%)” value [2] was 10%. The “Population Mitochondria Different-Phenotype (%)” value [2] was 0%, the “Population Mitotic Cells (%)” value [2] was 62% and the “Population Normal (%)” value [2] was 64%. For the same compound, the “Population Pyknosed Nuclei (%)” value [2] was 17%, the “Population Tubulin-Different-Phenotype (%)” value [2] was 0% and the “Total Cell Count” value [2] was 71. For the same compound, the “Population Apoptotic (%)” value [3] was 69%, the “Population Fragmented Nuclei (%)” value [3] was 33% and the “Population Healthy Nuclei (%)” value [3] was 53%. The “Population Hoechst High Intensity Objects (%)” value [3] was 12%, the “Population Membrane Permeable-Phenotype (%)” value [3] was 11% and the “Population Mitochondria Different-Phenotype (%)” value [3] was 1%. The “Population Mitotic Cells (%)” value [3] was 30%, the “Population Normal (%)” value [3] was 87% and the “Population Pyknosed Nuclei (%)” value [3] was 13%. For the same compound, the “Population Tubulin-Different-Phenotype (%)” value [3] was 8%, the “Total Cell Count” value [3] was 288 and the “Population Apoptotic (%)” value [4] was 28%. The “Population Fragmented Nuclei (%)” value [4] was 58%, the “Population Healthy Nuclei (%)” value [4] was 28% and the “Population Hoechst High Intensity Objects (%)” value [4] was 34%. For the same compound, the “Population Membrane Permeable-Phenotype (%)” value [4] was 7%, the “Population Mitochondria Different-Phenotype (%)” value [4] was 35% and the “Population Mitotic Cells (%)” value [4] was 71%. For the same compound, the “Population Normal (%)” value [4] was 65%, the “Population Pyknosed Nuclei (%)” value [4] was 14% and the “Population Tubulin-Different-Phenotype (%)” value [4] was 21%. For the same compound, the “Total Cell Count” value [4] was 76, the “Population Apoptotic (%)” value [5] was 50% and the “Population Fragmented Nuclei (%)” value [5] was 31%. For the same compound, the “Population Healthy Nuclei (%)” value [5] was 56%, the “Population Hoechst High Intensity Objects (%)” value [5] was 9% and the “Population Membrane Permeable-Phenotype (%)” value [5] was 7%. The “Population Mitochondria Different-Phenotype (%)” value [5] was 2%, the “Population Mitotic Cells (%)” value [5] was 50% and the “Population Normal (%)” value [5] was 90%. The “Population Pyknosed Nuclei (%)” value [5] was 11%, the “Population Tubulin-Different-Phenotype (%)” value [5] was 1% and the “Total Cell Count” value [5] was 205. The “Population Apoptotic (%)” value [6] was 42%, the “Population Fragmented Nuclei (%)” value [6] was 63% and the “Population Healthy Nuclei (%)” value [6] was 22%. For the same compound, the “Population Hoechst High Intensity Objects (%)” value [6] was 24%, the “Population Membrane Permeable-Phenotype (%)” value [6] was 9% and the “Population Mitochondria Different-Phenotype (%)” value [6] was 9%. The “Population Mitotic Cells (%)” value [6] was 57%, the “Population Normal (%)” value [6] was 75% and the “Population Pyknosed Nuclei (%)” value [6] was 14%. For the same compound, the “Population Tubulin-Different-Phenotype (%)” value [6] was 18%, the “Total Cell Count” value [6] was 65 and the “Population Apoptotic (%)” value [7] was 71%. The “Population Fragmented Nuclei (%)” value [7] was 41%, the “Population Healthy Nuclei (%)” value [7] was 48% and the “Population Hoechst High Intensity Objects (%)” value [7] was 18%. The “Population Membrane Permeable-Phenotype (%)” value [7] was 9%, the “Population Mitochondria Different-Phenotype (%)” value [7] was 2% and the “Population Mitotic Cells (%)” value [7] was 28%. For the same compound, the “Population Normal (%)” value [7] was 81%, the “Population Pyknosed Nuclei (%)” value [7] was 10% and the “Population Tubulin-Different-Phenotype (%)” value [7] was 15%. The “Total Cell Count” value [7] was 342, the “Population Apoptotic (%)” value [8] was 28% and the “Population Fragmented Nuclei (%)” value [8] was 59%. For the same compound, the “Population Healthy Nuclei (%)” value [8] was 26%, the “Population Hoechst High Intensity Objects (%)” value [8] was 27% and the “Population Membrane Permeable-Phenotype (%)” value [8] was 15%. The “Population Mitochondria Different-Phenotype (%)” value [8] was 30%, the “Population Mitotic Cells (%)” value [8] was 71% and the “Population Normal (%)” value [8] was 72%. For the same compound, the “Population Pyknosed Nuclei (%)” value [8] was 14%, the “Population Tubulin-Different-Phenotype (%)” value [8] was 30% and the “Total Cell Count” value [8] was 68.

Reference: ChEMBL document CHEMBL4689842, “EUbOPEN Chemogenomics Library wave 1” (2021)
